{"data": "Assay results of several laboratories", "note": "Compare with care: the assays were run in different laboratories. pEC50: −log10 of the molar value."}
{"Structure (SMILES)": "CCCSc1ccc2nc(NC(=O)OC)[nH]c2c1", "organism": "Angiostrongylus cantonensis", "test": "parasite motility", "setting": "24 h, larva", "quantity": "pEC50", "result": 4.97}
{"Structure (SMILES)": "OC(Cn1cncn1)(Cn1cncn1)c1ccc(F)cc1F", "organism": "Alternaria solani", "test": "microbial growth, broth dilution", "quantity": "MIC", "result": "16 µg/mL"}
{"Structure (SMILES)": "CC(=O)c1sc(N/N=C/c2c(-c3ccccc3)nc3ncccn23)nc1C", "organism": "Escherichia coli", "test": "microbial growth, well diffusion", "system": "ATCC25922", "setting": "100 µg/mL", "quantity": "inhibition zone", "result": "14 mm"}
{"Structure (SMILES)": "CNC(C)C1CCC(N)C(OC2C(N)CC(N)C(OC3OCC(C)(O)C(NC)C3O)C2O)O1 (centres unmarked)", "organism": "Escherichia coli", "test": "microbial killing, broth dilution", "system": "ATCC25922", "setting": "24 h", "quantity": "MBC", "result": "4000 µM"}
{"Structure (SMILES)": "CCOC(=O)/C=C1/SC(N/N=C/c2c(-c3ccc(F)cc3)nc3ncccn23)=NC1=O", "organism": "Escherichia coli", "test": "microbial growth, well diffusion", "system": "ATCC25922", "setting": "100 µg/mL", "quantity": "inhibition zone", "result": "10 mm"}
{"Structure (SMILES)": "CC1(C)S[C@@H]2[C@H](NC(=O)[C@H](N)c3ccccc3)C(=O)N2[C@H]1C(=O)O", "organism": "Micrococcus luteus", "test": "microbial growth, broth dilution", "system": "ATCC4698", "setting": "43 h", "quantity": "MIC", "result": "0.5 µg/mL"}
{"Structure (SMILES)": "CCS(=O)(=O)Oc1cc(C=NNC(=O)CSc2nc3c(C)cccc3c(=O)n2-c2ccccc2)ccc1OC", "organism": "Staphylococcus aureus", "test": "microbial growth, well diffusion", "system": "MRSA", "setting": "20 µg/mL", "quantity": "inhibition zone", "result": "3 mm"}
{"Structure (SMILES)": "O=c1cc(Nc2ccccc2)c2ccccc2o1", "organism": "Escherichia coli", "test": "microbial growth, broth dilution", "quantity": "MIC90", "result": "9 µg/mL"}
{"Structure (SMILES)": "CCCS(=O)(=O)Oc1ccc(C=NNC(=O)CSc2nc3c(C)cccc3c(=O)n2-c2ccccc2)cc1", "organism": "Staphylococcus aureus", "test": "microbial growth, well diffusion", "system": "MRSA", "setting": "20 µg/mL", "quantity": "inhibition zone", "result": "2 mm"}
{"Structure (SMILES)": "CN[C@H](CC(C)C)C(=O)N[C@H]1C(=O)N[C@@H](CC(N)=O)C(=O)N[C@H]2C(=O)N[C@H]3C(=O)N[C@H](C(=O)N[C@H](C(=O)O)c4cc(O)cc(O)c4-c4cc3ccc4O)[C@H](O)c3ccc(c(Cl)c3)Oc3cc2cc(c3O[C@@H]2O[C@H](CO)[C@@H](O)[C@H](O)[C@H]2O[C@H]2C[C@](C)(N)[C@H](O)[C@H](C)O2)Oc2ccc(cc2Cl)[C@H]1O", "organism": "Staphylococcus aureus", "test": "microbial growth, agar dilution", "system": "ATCC29213", "quantity": "MIC", "result": "1 µg/mL"}
{"Structure (SMILES)": "CN[C@H](CC(C)C)C(=O)N[C@H]1C(=O)N[C@@H](CC(N)=O)C(=O)N[C@H]2C(=O)N[C@H]3C(=O)N[C@H](C(=O)N[C@H](C(=O)O)c4cc(O)cc(O)c4-c4cc3ccc4O)[C@H](O)c3ccc(c(Cl)c3)Oc3cc2cc(c3O[C@@H]2O[C@H](CO)[C@@H](O)[C@H](O)[C@H]2O[C@H]2C[C@](C)(N)[C@H](O)[C@H](C)O2)Oc2ccc(cc2Cl)[C@H]1O", "organism": "Micrococcus luteus", "test": "microbial growth, broth dilution", "system": "ATCC4698", "quantity": "MIC", "result": "0.34 µM"}
{"Structure (SMILES)": "CN[C@H](CC(C)C)C(=O)N[C@H]1C(=O)N[C@@H](CC(N)=O)C(=O)N[C@H]2C(=O)N[C@H]3C(=O)N[C@H](C(=O)N[C@H](C(=O)O)c4cc(O)cc(O)c4-c4cc3ccc4O)[C@H](O)c3ccc(c(Cl)c3)Oc3cc2cc(c3O[C@@H]2O[C@H](CO)[C@@H](O)[C@H](O)[C@H]2O[C@H]2C[C@](C)(N)[C@H](O)[C@H](C)O2)Oc2ccc(cc2Cl)[C@H]1O", "organism": "Micrococcus luteus", "test": "microbial growth, broth dilution", "system": "DSM1790", "quantity": "MIC", "result": "0.17 µM"}
{"Structure (SMILES)": "O=C1C(=O)c2cccnc2-c2ncccc21", "organism": "Angiostrongylus cantonensis", "test": "parasite motility", "setting": "24 h, larva", "quantity": "pEC50", "result": 4.59}
{"Structure (SMILES)": "CC(=O)NC[C@H]1CN(c2ccc(N3CCOCC3)c(F)c2)C(=O)O1", "organism": "Staphylococcus aureus", "test": "microbial growth, agar dilution", "system": "ATCC29213", "quantity": "MIC", "result": "2 µg/mL"}
